Test results as given in article PMC11792172 (Journal of natural products, 2025).
Like-named read-outs stand apart in the source and are kept apart here.

Columns and labels:
Na+/K+-ATPase (NKA) [1] = assay: Na+/K+-ATPase activity assay; format: biochemical; details: for effect on NKA at a high concentration: high concentration (>100 μM), Figure 3
Method in brief: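 Luminescent ADP detection read out enzyme activity by quantifying the ADP formed during the enzymatic first half-reaction. Assays were run in triplicate and were representative of three independent experiments. IC50 was obtained from dose-response curves by nonlinear regression.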

Na+/K+-ATPase (NKA) [2] = details: read-out: IC50, inhibition of NKA activity, cited from earlier work
[3] = system: MDA-MB-435 melanoma cells; assay: Cytotoxicity assay; format: cell-based; details: Homo sapiens, MDA-MB-435, 72 h, read-out: IC50, inhibition of viability, MDA-MB-435
[4] = system: MDA-MB-231 breast cancer cells; assay: Cytotoxicity assay; format: cell-based; details: Homo sapiens, MDA-MB-231, 72 h, read-out: IC50, inhibition of viability, MDA-MB-231
[5] = system: OVCAR3 ovarian cancer cells; assay: Cytotoxicity assay; format: cell-based; details: Homo sapiens, OVCAR-3, 72 h, read-out: IC50, inhibition of viability, OVCAR3
[6] = system: OVCAR5 ovarian cancer cells; assay: Cytotoxicity assay; format: cell-based; details: Homo sapiens, OVCAR-5, 72 h, read-out: IC50, inhibition of viability, OVCAR5

C[C@]12CC[C@H]3[C@@H](C=CC4=CC(=O)[C@H](O)C[C@@]43C)[C@@H]1CC[C@@H]2C(=O)O [compound 3, (+)-2-hydroxyandrosta-4,6-diene-3-one-17-carboxylic acid]
effect on NKA at a high concentration (Na+/K+-ATPase (NKA) [1]): activate NKA

CO[C@H]1C[C@H](O[C@H]2CC[C@@]3(C)[C@@H](C2)C[C@@H]2O[C@]24[C@@H]3[C@H](OC(C)=O)C(=O)[C@]2(C)[C@@H](C3=CC(=O)OC3)CC[C@]42O)O[C@@H](C)[C@@H]1OC(C)=O [1a, (−)-11,4′-di-O-acetylcryptanoside A]
effect on NKA at a high concentration (Na+/K+-ATPase (NKA) [1]): activate NKA

CO[C@H]1C[C@H](O[C@H]2CC[C@@]3(C)[C@@H](C2)C[C@@H]2O[C@]24[C@@H]3[C@H](O)C(=O)[C@]2(C)[C@H](C3=CC(=O)OC3)CC[C@]42O)O[C@@H](C)[C@@H]1O [compound 2, (−)-17-epi-cryptanoside A]
IC50 (Na+/K+-ATPase (NKA) [1]; read-out: IC50, inhibition of NKA activity): > 20000 nM

CO[C@H]1C[C@H](O[C@H]2CC[C@@]3(C)[C@@H](C2)C[C@@H]2O[C@]24[C@@H]3[C@H](O)C(=O)[C@]2(C)[C@@H](C3=CC(=O)OC3)CC[C@]42O)O[C@@H](C)[C@@H]1O [compound 1, (−)-Cryptanoside A]
IC50 (Na+/K+-ATPase (NKA) [2]; data reported previously): 1200 ± 100 nM

CC(=O)O[C@H]1C(=O)[C@@]2(C)[C@H]([C@H](OC(=O)c3ccccc3)[C@]3(O)C[C@H](OC(=O)[C@H](O)[C@@H](NC(=O)c4ccccc4)c4ccccc4)C(C)=C1C3(C)C)[C@]1(OC(C)=O)CO[C@@H]1C[C@@H]2O [Paclitaxel, paclitaxel]
IC50 [3]: 1.9 ± 0.1 nM
IC50 [4]: 3.8 ± 0.1 nM
IC50 [5]: 4.9 ± 0.1 nM
IC50 [6]: 7.3 ± 0.1 nM

C[C@H]1O[C@@H](O[C@H]2[C@@H](O)C[C@H](O[C@H]3[C@@H](O)C[C@H](O[C@H]4CC[C@@]5(C)[C@H](CC[C@@H]6[C@@H]5C[C@@H](O)[C@]5(C)[C@@H](C7=CC(=O)OC7)CC[C@]65O)C4)O[C@@H]3C)O[C@@H]2C)C[C@H](O)[C@@H]1O [digoxin]
IC50 (Na+/K+-ATPase (NKA) [2]): 230 ± 20 nM
